Measured values as given in ChEMBL document CHEMBL1152715, “13-Methyl-substituted des-C,D analogs of (20S)-1alpha,25-dihydroxy-2-methylene-19-norvitamin D3 (2MD): synthesis and biological evaluation” (Bioorg Med Chem, 2009).

Legend:
[1] = target: T1, Vitamin D3 receptor (Rattus norvegicus, UniProt P13053); test: Displacement of [3H]1-alpha,25-(OH)2D3 from rat recombinant full length VDR
T1 sequence (P13053 whole entry): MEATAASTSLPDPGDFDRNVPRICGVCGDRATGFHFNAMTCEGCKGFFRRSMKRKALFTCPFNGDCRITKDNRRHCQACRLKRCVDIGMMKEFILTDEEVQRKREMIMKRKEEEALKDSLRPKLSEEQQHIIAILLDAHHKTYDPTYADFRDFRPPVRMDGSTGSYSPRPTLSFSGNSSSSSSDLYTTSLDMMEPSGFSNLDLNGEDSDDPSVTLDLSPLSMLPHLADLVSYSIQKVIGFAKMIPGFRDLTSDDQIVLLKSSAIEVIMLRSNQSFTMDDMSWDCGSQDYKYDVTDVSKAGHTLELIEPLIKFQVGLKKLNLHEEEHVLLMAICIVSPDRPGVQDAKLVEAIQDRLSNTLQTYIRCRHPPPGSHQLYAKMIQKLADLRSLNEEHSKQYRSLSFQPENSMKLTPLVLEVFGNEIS
Procedure, shortened: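 It was incubated overnight on ice with 1 nM (final) [3H]1α,25-(OH)2D3 plus unlabeled competitor, ethanol <10%. Bound ligand was collected on hydroxylapatite, washed and scintillation counted. […] Runs were in duplicate.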

[2] = system: HL-60; test: Induction of cell differentiation of human HL60 cells to monocytes by NBT reduction assay; format: functional, cell-based
[3] = target: T1, Vitamin D3 receptor; test: Activity at VDR in rat ROS 17/2.8 cells assessed as transcriptional activation of 24-hydroxylase gene promoter after 16 hrs by luciferase reporter gene assay; format: cell-based
Procedure, shortened: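 ROS 17/2.8 rat osteosarcoma cells stably transfected with a 24-hydroxylase promoter–luciferase reporter were dosed over a concentration range and harvested 16 h later. Luciferase was read on a luminometer.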

[4] = system: Rattus norvegicus; test: Effect on bone calcium mobilization in vitamin D-deficient weanling rat assessed as increase in serum calcium level at 1.9 ug/kg, ip administered as 7 consecutive daily doses measured 24 hrs after last dose relative to untreated control; format: functional
Procedure, shortened: (§1)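 Weanling male rats were fed a 0.47% Ca diet for 1 week, then a 0.02% Ca diet for 3 weeks. In the final week they received daily intraperitoneal doses for 7 days in 0.1 mL propylene glycol/ethanol (95:5); controls got vehicle. There were 5–6 rats per group. Serum Ca and the intestinal serosal/mucosal Ca ratio were compared with vehicle.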

[5] = system: Rattus norvegicus; test: Effect on bone calcium mobilization in vitamin D-deficient weanling rat assessed as increase in serum calcium level at 5.7 ug/kg, ip administered as 7 consecutive daily doses measured 24 hrs after last dose relative to untreated control; format: functional; procedure, shortened: as §1
[6] = system: Rattus norvegicus; test: Effect on bone calcium mobilization in vitamin D-deficient weanling rat assessed as increase in serum calcium level at 22.8 ug/kg, ip administered as 7 consecutive daily doses measured 24 hrs after last dose relative to untreated control; format: functional; procedure, shortened: as §1
[7] = system: HL-60; test: Ratio of EC50 of drug to EC50 of 1-alpha,25-(OH)2D3 for induction of cell differentiation of human HL60 cells to monocytes by NBT reduction assay
[8] = system: Rattus norvegicus; test: Effect on bone calcium mobilization in vitamin D-deficient weanling rat assessed as increase in serum calcium level at 5.5 ug/kg, ip administered as 7 consecutive daily doses measured 24 hrs after last dose relative to untreated control; format: functional; procedure, shortened: as §1
[9] = system: Rattus norvegicus; test: Effect on bone calcium mobilization in vitamin D-deficient weanling rat assessed as increase in serum calcium level at 55 ug/kg, ip administered as 7 consecutive daily doses measured 24 hrs after last dose relative to untreated control; format: functional; procedure, shortened: as §1
[10] = system: Rattus norvegicus; test: Effect on bone calcium mobilization in vitamin D-deficient weanling rat assessed as increase in serum calcium level at 165 ug/kg, ip administered as 7 consecutive daily doses measured 24 hrs after last dose relative to untreated control; format: functional; procedure, shortened: as §1
[11] = system: Rattus norvegicus; test: Effect on calcium transport in vitamin D-deficient weanling rat intestine assessed as increase in ratio of serosal to mucosal calcium level at 5.5 ug/kg, ip administered as 7 consecutive daily doses measured 24 hrs after last dose; format: functional; procedure, shortened: as §1
[12] = system: Rattus norvegicus; test: Effect on calcium transport in vitamin D-deficient weanling rat intestine assessed as increase in ratio of serosal to mucosal calcium level at 55 ug/kg, ip administered as 7 consecutive daily doses measured 24 hrs after last dose; format: functional; procedure, shortened: as §1
[13] = system: Rattus norvegicus; test: Effect on calcium transport in vitamin D-deficient weanling rat intestine assessed as increase in ratio of serosal to mucosal calcium level at 165 ug/kg, ip administered as 7 consecutive daily doses measured 24 hrs after last dose; format: functional; procedure, shortened: as §1

Row | SMILES | Ki [1] [nM] | EC50 [2] [nM] | EC50 [3] [nM] | fold change (FC) [4] | fold change (FC) [5] | fold change (FC) [6] | Ratio EC50 [7] | fold change (FC) [8] | fold change (FC) [9] | fold change (FC) [10] | Ratio [11] | Ratio [12] | Ratio [13]
1 | C=C1[C@H](O)CC(=C/C=C/CCC[C@@H](C)CCCC(C)(C)O)C[C@H]1O | 50 | 300 | 50 | -0.2 | 0.1 | 0.2 | 100 | – | – | – | – | – | –
2 | C=C1[C@H](O)CC(=C/C=C/C/C(C)=C/[C@@H](C)CCCC(C)(C)O)C[C@H]1O | 60 | > 1000 | > 100 | – | – | – | >333 | – | – | – | – | – | –

Continued, in another order:

Row | Ki [1] [nM] | EC50 [2] [nM] | EC50 [3] [nM] | SMILES | fold change (FC) [4] | fold change (FC) [5] | fold change (FC) [6] | Ratio EC50 [7] | fold change (FC) [8] | fold change (FC) [9] | fold change (FC) [10] | Ratio [11] | Ratio [12] | Ratio [13]
3 | > 1000 | > 1000 | > 100 | C=C1[C@H](O)CC(=C/C=C\C/C(C)=C/[C@@H](C)CCCC(C)(C)O)C[C@H]1O | – | – | – | >333 | – | – | – | – | – | –
4 | 30 | 6 | 3 | C=C1[C@H](O)CC(=C/C=C/C[C@H](C)C[C@@H](C)CCCC(C)(C)O)C[C@H]1O | – | – | – | 2 | – | – | – | – | – | –
5 | 10 | 300 | 90 | C=C1[C@H](O)CC(=C/C=C/C[C@@H](C)C[C@@H](C)CCCC(C)(C)O)C[C@H]1O | – | – | – | 100 | -0.2 | -0.2 | -0.1 | 0.4 | -0.5 | -0.9
